Screening data (PubChem)
Only some compounds are listed: those with a hit (about 3.5% of all), similar ones and a draw of the others.
PAFAH1B2 inh – PAFAH1B2 (human) inhibition. recombinant PAFAH1B2, FP-rhodamine activity probe, fluorescence polarization. inhibition, % at 3.39 µM. 340,000 tested, 1.2% active. AID 492953;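 active = inhibition above the mean of all tested compounds plus 3 SD, cut at about 24% in these data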;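 note: 0% = enzyme with DMSO and 100% = wells lacking PAFAH1B2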
PAFAH2 inh – PAFAH2 (human) inhibition; Q99487; AID 492956; inhibition, % at 3.39 µM; recombinant PAFAH2, FP-rhodamine activity probe, fluorescence polarization; 340,000 tested, 0.99% active;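 active = inhibition above the mean over all tested compounds plus 3 SD, cut at about 30% in these data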;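 note: inhibitors block probe labeling of enzyme so polarization drops; 0% = enzyme with DMSO and 100% = wells lacking PAFAH2 protein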
PAFAH1B3 FP inh – PAFAH1B3 (human) inhibition; inhibition, % at 3.39 µM; recombinant PAFAH1B3, FP-rhodamine probe, fluorescence polarization; 340,000 tested, 0.28% active;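 active = inhibition above the screen-wide average of all tested compounds plus 3 SD, cut at about 25% in these data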;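 note: 0% = enzyme with DMSO only and 100% = wells lacking PAFAH1B3 protein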
pPAFAH inh – pPAFAH (human) enzyme inhibition; Q13093; recombinant pPAFAH, FP-rhodamine probe fluorescence polarization; inhibition, % at 3.39 µM; 330,000 tested, 1.5% active;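 active = inhibition above the mean inhibition across the screen plus 3 SD, cut at about 25% in these data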;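 note: inhibitors block binding of the rhodamine activity-based probe so polarization drops; 0% = enzyme with DMSO and 100% = wells lacking pPAFAH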
PREPL inhibitor – inhibits the human prolyl oligopeptidase-like enzyme; Q4J6C6; recombinant PREPL, fluorescence polarization activity-based probe; inhibition, % at 5.96 µM; 320,000 tested, 0.68% active; AID 2751;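 note: 0% = enzyme with DMSO and 100% = wells lacking enzyme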
Target sequence (Q4J6C6 whole entry, looked up): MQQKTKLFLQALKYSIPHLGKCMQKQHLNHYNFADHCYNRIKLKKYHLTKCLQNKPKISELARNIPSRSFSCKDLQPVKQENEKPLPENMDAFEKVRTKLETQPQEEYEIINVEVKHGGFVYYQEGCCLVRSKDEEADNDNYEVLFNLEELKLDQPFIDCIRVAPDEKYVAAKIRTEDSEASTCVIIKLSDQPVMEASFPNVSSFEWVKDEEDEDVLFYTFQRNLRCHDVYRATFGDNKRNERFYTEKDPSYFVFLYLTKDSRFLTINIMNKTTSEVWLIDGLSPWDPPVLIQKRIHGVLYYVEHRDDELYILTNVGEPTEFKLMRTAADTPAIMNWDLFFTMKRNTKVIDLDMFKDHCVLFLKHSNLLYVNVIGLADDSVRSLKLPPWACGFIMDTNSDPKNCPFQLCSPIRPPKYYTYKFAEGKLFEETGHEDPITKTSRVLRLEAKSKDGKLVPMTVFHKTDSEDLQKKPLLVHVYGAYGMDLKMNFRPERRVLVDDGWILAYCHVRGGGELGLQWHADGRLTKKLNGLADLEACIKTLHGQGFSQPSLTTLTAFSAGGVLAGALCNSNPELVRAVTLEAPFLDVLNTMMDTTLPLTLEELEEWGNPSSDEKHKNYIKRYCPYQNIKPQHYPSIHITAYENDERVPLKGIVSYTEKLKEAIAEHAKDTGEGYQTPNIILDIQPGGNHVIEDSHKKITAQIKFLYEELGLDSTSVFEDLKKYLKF
Apaf1 inhib – blocks human Apaf-1 apoptosome activity; O14727; reconstituted apoptosome caspase-3 activity, DEVD-Rh110 fluorescence; inhibition, % at 20 µM; 330,000 tested, 0.71% active; AID 489030; active = inhibition of at least 40% at 20 µM;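 note: plate controls were DMSO wells for no effect and DEVD-CHO caspase inhibitor wells for full effect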
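System: Apoptosome proteins | Medium: Hepes pH 7.5 with detergent and BSA | Also added: Cytochrome c trigger plus (Z-DEVD)2-Rh110 caspase-3 substrate | Incubation: 30 min compound preincubation, 50 min activation, room temperature | Detection: Rhodamine 110 fluorescence at Ex 480/Em 540 nm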
PREPL inh cf – human PREPL inhibition, confirmation | shares compounds with PREPL inhibitor | recombinant PREPL, fluorescence polarization activity probe | inhibition, % at 5.96 µM | 2,000 tested, 67% active;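 note: 0% = protein with DMSO and 100% = wells lacking protein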
* hit, by the source's call. Cut-off read from the data, not from the text of the source, unless noted: active = inhibition above about 43%; inactive = the rest.

How did COC(CNC(=O)c1cccnc1)OC do in these assays?
PAFAH1B2 inh: 1; PAFAH2 inh: 0; PAFAH1B3 FP inh: 1; pPAFAH inh: 3; PREPL inhibitor: 3; Apaf1 inhib: -4

What do the screens show for `CCSCc1nnc(SCC(=O)Nc2ccc(F)cc2)n1CC`?
PAFAH1B2 inh: -2; PAFAH2 inh: -7; PAFAH1B3 FP inh: 0; pPAFAH inh: 6; PREPL inhibitor: -4; Apaf1 inhib: -12

How did COc1ccc(NC(=O)Nc2cccc3c2O[C@@H](CN(C)CC2CCCCC2)[C@@H](C)CN([C@H](C)CO)C3=O)cc1 do in these assays?
PAFAH1B2 inh: 10; PAFAH2 inh: 1; PAFAH1B3 FP inh: 2; pPAFAH inh: -5; PREPL inhibitor: 57*; Apaf1 inhib: 19; PREPL inh cf: 51*

How did COc1ccc(C(=O)Nc2ccc(-c3ccc(C)o3)cc2)cc1S(=O)(=O)N1CCOCC1 do in these assays?
PAFAH1B2 inh: 6; PAFAH2 inh: -1; PAFAH1B3 FP inh: 3; pPAFAH inh: 8; PREPL inhibitor: 63*; Apaf1 inhib: 21; PREPL inh cf: 37

Results for Cc1ccc(CNC(=O)CN2C(=O)NC3(CCCC3)C2=O)cc1 ?
PAFAH1B2 inh: 10; PAFAH2 inh: -3; PAFAH1B3 FP inh: 0; pPAFAH inh: 4; PREPL inhibitor: -3; Apaf1 inhib: 0

How did NC(=O)[C@H]1CC2(CC(c3cccc(NC(=O)COc4ccc(Cl)cc4)c3)=NO2)CN1C(=O)Cc1ccc([N+](=O)[O-])cc1 (some centres undefined) do in these assays?
PAFAH1B2 inh: -2; PAFAH2 inh: -7; PAFAH1B3 FP inh: 5; pPAFAH inh: 8; PREPL inhibitor: 49*; Apaf1 inhib: 17; PREPL inh cf: 50*

Results for Cc1ccc(NC(=O)COC(=O)Cc2c[nH]c3ccccc23)cc1F ?
PAFAH1B2 inh: 3; PAFAH2 inh: 10; PAFAH1B3 FP inh: -2; Apaf1 inhib: 21

How did O=C(COC(=O)c1cc(=O)[nH]c2ccccc12)NC1CCCCCCC1 do in these assays?
PAFAH1B2 inh: 6; PAFAH2 inh: 12; PAFAH1B3 FP inh: 2; pPAFAH inh: 5; PREPL inhibitor: -14; Apaf1 inhib: -20

What do the screens show for `COc1ccc(-c2ccc(C#N)c(SCC(=O)OCc3ccccc3)n2)cc1OC`?
PAFAH1B2 inh: -8; PAFAH2 inh: -10; PAFAH1B3 FP inh: 7; pPAFAH inh: 8; PREPL inhibitor: 58*; Apaf1 inhib: 3; PREPL inh cf: 16

What do the screens show for `O=C(Cn1nc(Cc2cccnc2)c2ccccc2c1=O)Nc1cc(F)ccc1F`?
PAFAH1B2 inh: 5; PAFAH2 inh: 2; PAFAH1B3 FP inh: 4; pPAFAH inh: 1; PREPL inhibitor: -1; Apaf1 inhib: -25

What do the screens show for `CCN(CC)c1ccc(-n2cc3c(=O)n(C)c(=O)n(C)c3c2)cc1`?
PAFAH1B2 inh: 3; PAFAH2 inh: 2; PAFAH1B3 FP inh: -2; pPAFAH inh: 11; PREPL inhibitor: 49*; Apaf1 inhib: 6; PREPL inh cf: 48*

Results for Cc1ccc(Cl)cc1N1CCN(C(=O)Cc2c(C(=O)O)[nH]c3ccc(Cl)cc23)CC1 ?
PAFAH1B2 inh: 5; PAFAH2 inh: 3; PAFAH1B3 FP inh: 0; pPAFAH inh: 11; PREPL inhibitor: 4; Apaf1 inhib: 12

How did COc1ccc(-c2nc3c(n2O)CCCC3=O)cc1OC do in these assays?
PAFAH1B2 inh: -4; PAFAH2 inh: 2; PAFAH1B3 FP inh: 6; pPAFAH inh: 0; PREPL inhibitor: 2; Apaf1 inhib: -7

What do the screens show for `O=C1c2ccccc2C(=O)N1CC(=O)N1c2ccccc2CCc2ccccc21`?
PAFAH1B2 inh: 5; PAFAH2 inh: 15; PAFAH1B3 FP inh: 1; pPAFAH inh: 10; PREPL inhibitor: 0; Apaf1 inhib: -8

What do the screens show for `CNC(=S)N1N=C(c2ccc(OC)cc2)CC1c1ccc(N(C)C)cc1` (centres undefined)?
PAFAH1B2 inh: 8; PAFAH2 inh: 2; PAFAH1B3 FP inh: 7; pPAFAH inh: 8; PREPL inhibitor: 56*; Apaf1 inhib: 8; PREPL inh cf: 60*

What do the screens show for `CC1CCN(C(=O)COC(=O)c2ccc([N+](=O)[O-])o2)CC1`?
PAFAH1B2 inh: 7; PAFAH2 inh: 0; PAFAH1B3 FP inh: 12; pPAFAH inh: 28*; PREPL inhibitor: 6; Apaf1 inhib: 2

How did CC[n+]1ccc(C)c2cc(S(=O)C(F)(F)F)ccc21 (centres undefined) do in these assays?
PAFAH1B2 inh: 4; PAFAH2 inh: -2; PAFAH1B3 FP inh: 4; pPAFAH inh: 12; PREPL inhibitor: 28; Apaf1 inhib: 8

How did Cc1ccc(CSc2ccc3nnc(-c4ccccn4)n3n2)cc1 do in these assays?
PAFAH1B2 inh: 5; PAFAH2 inh: 0; PAFAH1B3 FP inh: 3; pPAFAH inh: 3; PREPL inhibitor: 50*; Apaf1 inhib: -11; PREPL inh cf: 39

What do the screens show for `CC1(C)N=C(N)N=C(N)N1c1ccc(Oc2ccc(Cl)cc2)c(Cl)c1`?
PAFAH1B2 inh: 6; PAFAH2 inh: -13; PAFAH1B3 FP inh: 10; pPAFAH inh: -1; PREPL inhibitor: 55*; Apaf1 inhib: 14; PREPL inh cf: 52*

Results for O=C(CS(=O)c1ccc(C(F)(F)F)cc1[N+](=O)[O-])Oc1ccccc1 (centres undefined) ?
PAFAH1B2 inh: 4; PAFAH2 inh: 1; PAFAH1B3 FP inh: -4; pPAFAH inh: 7; PREPL inhibitor: 53*; Apaf1 inhib: 9; PREPL inh cf: 52*

What do the screens show for `O=C(Cc1ccccc1)c1ccccc1C(=O)N1CCCCC1`?
PAFAH1B2 inh: 3; PAFAH2 inh: 5; PAFAH1B3 FP inh: 5; pPAFAH inh: 5; PREPL inhibitor: 1; Apaf1 inhib: -2

Results for CCOC(=O)c1c(NC(=O)COC(=O)c2ncc(Cl)c(Cl)c2Cl)sc(C(=O)N(C)C)c1C ?
PAFAH1B2 inh: 6; PAFAH2 inh: 2; PAFAH1B3 FP inh: 7; pPAFAH inh: 4; PREPL inhibitor: 8; Apaf1 inhib: 19

Results for COc1cc(/C=C2\SC(N3CCC(C)CC3)=NC2=O)ccc1O ?
PAFAH1B2 inh: 6; PAFAH2 inh: 12; PAFAH1B3 FP inh: 6; pPAFAH inh: 5; PREPL inhibitor: 44*; Apaf1 inhib: 3; PREPL inh cf: 12

How did O=C(COC(=O)/C=C/c1ccc(Cl)c(Cl)c1)NC1CCCC1 do in these assays?
PAFAH1B2 inh: 0; PAFAH2 inh: 14; PAFAH1B3 FP inh: 8; pPAFAH inh: 0; PREPL inhibitor: 30; Apaf1 inhib: 3
